Experimental data: publication PMC10876062 (Science (New York, N.Y.), 2023)

Columns and labels:
C. albicans hyphae [1] = assay: Propidium iodide membrane permeabilization of C. albicans hyphae; assay type: cell-based, Candida albicans
In short: (§1)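 C. albicans yeast and hyphae were exposed to FITC-tagged test peptide and stained with propidium iodide to read membrane permeabilization. Exposure was in standard antimicrobial peptide assay buffer, in the preferred growth medium (YPD for yeast, RPMI for hyphae), or in buffer plus 2.5% w/v porcine mucus. For hyphae, the assay was repeated with sodium sulfate added as an anionic charge quencher.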

C. albicans hyphae [2] = assay: C. albicans hyphal growth; assay type: cell-based, Candida albicans
In short: (§2)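 C. albicans hyphae were grown in RPMI. They were exposed to the test peptide with or without 2.5% w/v porcine […], alongside scrambled-peptide and magainin-2 controls. Read-outs were respiration by XTT tetrazolium assay, dry weight, biofilm adherence and CFUs. Each assay was run in duplicate, three times.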

[3] = Mucus vs. aqueous partitioning in vitro across 10 kDa MWCO filter; assay type: physicochemical; conditions: 10 kDa MWCO filter separating mucus and aqueous wells
In short: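 Test peptide was added to either the mucus well or the aqueous well of a pair separated by a 10 kDa MWCO filter. Experiments were run in triplicate and repeated three times, with a t-test for comparison.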

[4] = tested on: C. albicans hyphae on Caco-2 cells; assay: C. albicans hyphae-GFP attachment to Caco-2 cells; assay type: cell-based, Candida albicans; conditions: 20 μM peptide, 6 hours, confluent Caco-2, vs vehicle
[5] = tested on: representative Gram-positive and -negative bacteria; assay: Antimicrobial activity against bacteria; assay type: cell-based; conditions: CFUs and O.D. normalized to 0 μM PYY
In short: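 Gram-positive and Gram-negative bacteria were exposed to a range of test peptide concentrations, with or without mucus, and compared with a magainin-2 reference peptide. Surviving CFUs were normalised to 0 μM peptide, and O.D. growth to wells with 0 μM peptide. Each assay was run in duplicate, three times, and analysed by ANOVA.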

C. albicans yeast [6] = assay: Propidium iodide membrane permeabilization of C. albicans yeast; assay type: cell-based, Candida albicans; conditions: 30 μM peptide
In short: as §1

C. albicans hyphae [7] = assay: C. albicans hyphal respiration; assay type: cell-based, Candida albicans; conditions: XTT assay; increasing concentrations, with or without 2.5% w/v mucin
In short: as §2

C. albicans yeast [8] = assay: C. albicans yeast survival; assay type: cell-based, Candida albicans; conditions: increasing concentrations, media with or without 2.5% w/v mucin; CFU and O.D.
In short: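 C. albicans yeast were grown in YPD. They were exposed to the test peptide with or without 2.5% w/v porcine […], alongside scrambled-peptide and magainin-2 controls. Survival was read as CFUs and growth as optical density. Each assay was run in duplicate, three times.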

**Q.** For “PYY1–36 - fluorescein isothiocyanate (FITC) tagged peptide: FITC tagged PYY1–36”, which “Co-localization of tagged peptide with PI signal” value (C. albicans hyphae [1]; FITC-tagged peptide, fluorescence microscopy) is on record?
**A.** co-localized with the PI signal within hyphae

**Q.** What does the source list for “PYY1–36: unmodified, full length peptide YY expressed by Paneth cells”?
**A.** Shape of dose-response in biofilm and colony forming units (C. albicans hyphae [2]; 2.5% w/v mucin present): sigmoidal dose-response curve; Concentration of peak effect (biphasic dose-response) (C. albicans hyphae [2]; aqueous (RPMI) buffer): ~ 30 μM; Concentration of loss of activity (biphasic dose-response) (C. albicans hyphae [2]; aqueous (RPMI) buffer, attributed to self-aggregation): 100 µM; Concentration at which biofilm formation was significantly reduced (C. albicans hyphae [2]; aqueous conditions, biofilm adherence): 20 to 50 µM; Concentration at which hyphal growth was significantly reduced (C. albicans hyphae [2]; aqueous conditions, dry weight): 20 to 50 µM; Partitioning between mucus and aqueous compartments [3]: preferentially partitions into mucus; Concentration at which permeabilization of hyphae was observed (PI) (C. albicans hyphae [1]; hyphae induced in presence of 2.5% w/v porcine mucin, propidium iodide): 30 µM; Peptide-induced permeability (PI) in presence of sodium sulfate (C. albicans hyphae [1]; sodium sulfate as anionic quencher of cationic charge): reduced; Numbers of hyphae attached to Caco-2 cells [4]: significantly reduced; Antimicrobial activity against Gram-positive and -negative bacteria [5]: less activity compared with more effective magainin-2; Permeabilization of yeast (PI) (C. albicans yeast [6]): unaffected; Effect on hyphal respiration (C. albicans hyphae [7]): decrease in hyphal respiration; Effect on yeast numbers or density (C. albicans yeast [8]): did not affect

**Q.** Which Effect on biofilm (C. albicans hyphae [2]; biofilm adherence) does the source give for “PYY3–36: circulating endocrine form, formed by removal of two N-terminal amino acids by DPP-IV [reference compound]” here?
**A.** No differences

**Q.** What about the “Permeabilization / disruption of hyphae (PI), in words” value (C. albicans hyphae [1]; propidium iodide, compared with PYY1–36 (native L-isoform)) of the same substance?
**A.** Less pronounced permeabilization

**Q.** What about the “Effect on hyphal respiration” value (C. albicans hyphae [7]) of the same substance?
**A.** less activity

**Q.** Which “Antimicrobial activity against Gram-positive and -negative bacteria” value [5] does the source give for magainin-2 [reference compound] here?
**A.** more effective
